This note sets out measurements from ChEMBL document CHEMBL1123247, “Nucleoside conjugates. 7. Synthesis and antitumor activity of 1-beta-D-arabinofuranosylcytosine conjugates of ether lipids” (J Med Chem, 1986).

SMILES strings stand for the structures.

Test [1] deals with P388. Kind of test: Antitumor activity was determined against the ip implanted P388 leukemia in mice by 45-day survivors in mice at 67 mg/kg (treatment of 1,5,9qd schedule) dosage. It counts as functional, Mus musculus. Particulars: route intraperitoneal. The method in brief: (§1)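 DBA/2J mice, 23-33 g, in groups of 6, were inoculated ip with 1×10^6 P388 cells on day 0. Dosing was ip from 24 h on the stated schedules, in 0.9% NaCl with 0.5% Tween-80 (sonicated solution or suspension). Survival was followed daily until death or 45 days. Median T/C was calculated from survivors per NCI protocols, with ILS = (T/C − 1) × 100.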

Test [2] has as its system P388. The test can be described thus: Antitumor activity was determined against the ip implanted P388 leukemia in mice by range in survival days at 500 mg/kg (1 qd treatment schedule) dosage; Range is 35->45. Particulars: route intraperitoneal.
Test [3] concerns L1210. The test can be described thus: Antitumor activity was determined against the ip implanted L1210 leukemia in mice by 45-day survivors in mice at 300 mg/kg (treatment of 1qd schedule) dosage. It counts as functional, Mus musculus. Particulars: route intraperitoneal. The method in brief: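 DBA/2J mice in groups of 6 (wt 23-28 g) were inoculated ip with 1×10^6 L1210 cells on day 0. Dosing was ip from 24 h, in 0.9% NaCl with 0.5% Tween-80 (conjugates sonicated), across a range of doses. Mice were observed daily until death or 45 days. Median T/C was computed from survivors per NCI protocols, and ILS = (T/C − 1)×100.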

The test system of test [4] is L1210. Kind of test: Antitumor activity was determined against the ic implanted L1210 lymphoid leukemia in mice by change in […] at 133 mg/kg (1,5,9qd treatment schedule) dosage. It counts as functional, Mus musculus. The method in brief: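 DBA/2J mice, 6 per group (wt 26-32 g), inoculated ic with 1×10^5 L1210 cells on day 0. Dosing ip began 24 h after inoculation, with a sonicated solution or suspension in 0.9% NaCl containing 0.5% Tween-80, given over a range of doses. Animals were followed daily until death. Body weight change, median survival T/C, and %ILS = (T/C − 1) × 100 were computed from survivors per NCI protocols.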

Test [5] has as its system P388. The test can be described thus: Antitumor activity was determined against the ip implanted P388 leukemia in mice by change in […] at 500 mg/kg (1 qd treatment schedule) dosage. It counts as functional, Mus musculus. As to conditions: route intraperitoneal. The method in brief: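 P388 leukemia, 1×10^6 cells implanted ip on day 0 into DBA/2J mice, groups of 6 (wt 23-33 g). Dosing ip started 24 h post-inoculation, vehicle 0.9% NaCl containing 0.5% Tween-80. Animals were observed daily until death or 45 days. Outputs were weight change, median survival T/C from survivors per NCI protocols, and %ILS = (T/C − 1) × 100.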

Test [6] deals with P388. The test can be described thus: Antitumor activity was determined against the ip implanted P388 leukemia in mice by percent increase in life span at 60 mg/kg (treatment of 1-5qd schedule) dosage. It counts as functional, Mus musculus. As to conditions: route intraperitoneal. The method in brief: as §1

With `CCCCCCCCCCCCCCCCCCOCC(COP(=O)(O)OP(=O)(O)OC[C@H]1O[C@@H](n2ccc(N)nc2=O)[C@@H](O)[C@@H]1O)OC(=O)CCCCCCCCCCCCCCC` (mixture of isomers), in the test on P388 [1], the Survivors is recorded as 0.

In turn, `CCCCCCCCCCCCCCCC(=O)OC[C@H](COP(=O)(O)OP(=O)(O)OC[C@H]1O[C@@H](n2ccc(N)nc2=O)[C@@H](O)[C@@H]1O)OC(=O)CCCCCCCCCCCCCCC` showed a Range in the test on P388 [2] of 35. For the same compound, the Survivors in the test with L1210 [3] came out at 1. In addition, the results for the Weight change with L1210 [4] and in the test with P388 [5] were -1.11 g mouse-1 and -0.07 g mouse-1, respectively.

For the compound `CCCCCCCCCCCCCCCCOCC(COP(=O)(O)OP(=O)(O)OC[C@H]1O[C@@H](n2ccc(N)nc2=O)[C@@H](O)[C@@H]1O)OC(=O)CCCCCCCCCCCCCCC` (mixture of isomers), the ILS in the test on P388 [6] is reported as above 309.
